Measurements from ChEMBL document CHEMBL1155784, “Aromatic 2-chloroethyl urea derivatives and bioisosteres. Part 2: Cytocidal activity and effects on the nuclear translocation of thioredoxin-1, and the cell cycle progression” (2008).
The source made the active and inactive calls. The rule behind the calls is not given here.

Assays:
[1] = tested on: M21; experiment: Inhibition of nuclear translocation of thioredoxin 1 in human M21 cells at 50 uM after 18 hrs by immunocytochemistry; format: functional, cell-based
Outline: (§1)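 M21 cells seeded on fibronectin-coated coverslips, held 18 h at 37 °C, then treated with compounds (5–50 µM; reference agents 0.1–40 µM) or 0.1% DMSO. Fixed in 3.7% formaldehyde, permeabilized with 0.1% saponin, and blocked in 3% BSA. Stained 1 h at 37 °C with anti-thioredoxin-1 monoclonal (1/200), then with Alexa-488 anti-mouse IgG plus DAPI for nuclei.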

[2] = tested on: MCF7; experiment: Cell cycle arrest in human MCF7 cells assessed as […] phase accumulation at 2 times GI50 after 24 hrs by flow cytometry; format: functional
[3] = tested on: MCF7; experiment: Cell cycle arrest in human MCF7 cells assessed as G2/M phase accumulation at 2 times GI50 after 24 hrs by flow cytometry; format: functional
[4] = tested on: MCF7; experiment: Cell cycle arrest in human MCF7 cells assessed as S phase accumulation at 2 times GI50 after 24 hrs by flow cytometry; format: functional
[5] = tested on: HT-29; experiment: Growth inhibition of human HT29 cells after 48 hrs by sulforhodamine B assay; format: functional; details: for GI50: HT-29, 48 h
Outline: (§2)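 NCI-style sulforhodamine B assay. HT-29 (5×10³), M21 or MCF-7 (3.5×10³) cells were grown 24 h, then given DMSO-solubilized drug at 100 to 0.7 µM final (DMSO <0.5%) for 48 h. Fixed in cold 10% TCA, stained with 0.1% SRB, read at 585 nm after subtracting a day-0 plate. Inhibition is relative to DMSO controls; GI50 from at least triplicate runs.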

[6] = tested on: M21; experiment: Growth inhibition of human M21 cells after 48 hrs by sulforhodamine B assay; format: functional; details: for GI50: M21, 48 h; outline: as §2
[7] = tested on: MCF7; experiment: Cell cycle arrest in human MCF7 cells assessed as S phase accumulation at 2 times GI50 after 24 hrs by flow cytometry
[8] = tested on: MCF7; experiment: Growth inhibition of human MCF7 cells after 48 hrs by sulforhodamine B assay; format: functional; details: for GI50: MCF7, 48 h; outline: as §2
[9] = tested on: MCF7; experiment: Cell cycle arrest in human MCF7 cells assessed as G0/G1 phase accumulation at 2 times GI50 after 24 hrs by flow cytometry
[10] = tested on: MCF7; experiment: Cell cycle arrest in human MCF7 cells assessed as G2/M phase accumulation at 2 times GI50 after 24 hrs by flow cytometry
[11] = tested on: M21; experiment: Inhibition of nuclear translocation of thioredoxin 1 in human M21 cells at 5 uM after 18 hrs by immunocytochemistry; format: functional, cell-based; outline: as §1
[12] = tested on: M21; experiment: Inhibition of nuclear translocation of thioredoxin 1 in human M21 cells at 25 uM after 18 hrs by immunocytochemistry; format: functional, cell-based; outline: as §1

Row | Structure (SMILES) | Activity [1] | GI50 [5] [µM] | GI50 [6] [µM] | Activity [7] [%] | GI50 [8] [µM] | Activity [9] [%] | Activity [10] [%] | Activity [11] | further results
1 | O=C(NCCCl)Nc1ccc(OC2CCCCCC2)cc1 | Active |  |  |  |  |  |  |  | Activity [2]: 75%; Activity [3]: 6%; Activity [4]: 19%
2 | c1cc(OC2CCCCCC2)ccc1NC1=NCCO1 | Active | 16.6 | 27.1 | 14 | 26.8 | 82 | 4 |  | 
3 | O=C(CCl)NC(=O)Nc1ccc2ccccc2c1 |  | 4.9 | 3.7 |  | 7.6 |  |  | inactive | 
4 | O=C(NCCCl)Nc1cccc(OC2CCCCCC2)c1 | Active |  |  |  |  |  |  |  | Activity [2]: 72%; Activity [3]: 6%; Activity [4]: 22%
5 | C1COC(NC2C3CC4CC(C3)CC2C4)=N1 (stereo not given) | Active | 53.4 | 60.7 |  | 24.1 |  |  |  | 
6 | O=C(NCCCl)Nc1ccc(-c2ccccc2)cc1 | Active | 8.3 | 14.5 |  | 42 |  |  |  | Activity [12]: Active
7 | c1ccc2cc(NC3=NCCO3)ccc2c1 | Active | 2 | 3.5 |  | 4.5 |  |  | Active | 
8 | c1ccc(Oc2ccc(NC3=NCCO3)cc2)cc1 | inactive | 2 | 3.1 |  | 3.5 |  |  | inactive | 
9 | O=C(NCCCl)Nc1cccc(OC2CCCCC2)c1 | Active |  |  |  |  |  |  |  | Activity [2]: 59%; Activity [3]: 8%; Activity [4]: 33%
10 | c1cc(OC2CCCCC2)ccc1NC1=NCCO1 | Active | 12.6 | 20.8 | 13 | 19.1 | 82 | 5 |  | 
11 | c1cc2c(cc1NC1=NCCO1)CCC2 | Active |  |  |  |  |  |  |  | Activity [12]: Active
12 | O=C(CCl)NC(=O)Nc1ccc2c(c1)CCC2 |  |  |  |  |  |  |  | Active | 
13 | c1cc(OC2CCCC2)ccc1NC1=NCCO1 | Active | 16.1 | 21.1 | 23 | 23.1 | 70 | 7 |  | 
14 | O=C(CCl)NC(=O)Nc1ccc(OC2CCCCCC2)cc1 |  | 2.3 | 5 | 30 | 3.6 | 59 | 11 | Active | 
15 | O=C(CCl)NC(=O)NC1c2ccccc2-c2ccccc21 |  |  |  |  |  |  |  | inactive | 
16 | O=C(NCCCl)NC1c2ccccc2-c2ccccc21 | Active |  |  |  |  |  |  |  | 
17 | O=C(NCCCl)Nc1ccc(OCc2ccccc2)cc1 | inactive | 37.5 |  |  | 79.7 |  |  |  | Activity [6]: inactive
18 | O=C(CCl)NC(=O)Nc1ccc(OC2CCCC2)cc1 |  | 3.1 | 2.9 | 33 | 3.9 | 58 | 9 | Active | 
19 | Cc1ccc(NC(=O)NC(=O)CCl)cc1 |  |  |  |  |  |  |  | Active | 
20 | Ic1ccc(NC2=NCCO2)cc1 |  |  |  | 10 |  | 14 | 76 | Active | 
21 | CC(C)(C)c1ccc(NC(=O)NC(=O)CCl)cc1 |  |  |  | 20 |  | 61 | 19 | Active | 
22 | O=C(NCCCl)NC1C2CC3CC(C2)CC1C3 (stereo not given) | inactive | 50.6 |  |  | 11.3 |  |  |  | Activity [6]: inactive
23 | O=C(CCl)NC(=O)Nc1ccc(-c2ccccc2)cc1 |  | 2.3 | 1.4 |  | 3.9 |  |  | Active | 
24 | c1cc(NC2=NCCO2)cc(OC2CCCCC2)c1 | Active | 4.4 | 12 | 19 | 15.9 | 43 | 38 |  | Activity [12]: Active
25 | O=C(CCl)NC(=O)Nc1ccc(OCc2ccccc2)cc1 |  | 2.6 | 5.1 |  | 4.6 |  |  | inactive | 
26 | Cc1ccc(NC(=O)NC(=O)CCl)cc1C |  |  |  |  |  |  |  | inactive | 
27 | c1ccc(-c2ccc(NC3=NCCO3)cc2)cc1 | Active | 5.8 | 8.8 |  | 10.6 |  |  |  | Activity [12]: Active

Row | Structure (SMILES) | Activity [1] | GI50 [5] [µM] | GI50 [6] [µM] | Activity [7] [%] | GI50 [8] [µM] | Activity [9] [%] | Activity [10] [%] | Activity [11] | further results
28 | O=C(CCl)NC(=O)Nc1ccc(C2CCCCC2)cc1 |  | 2.3 | 0.9 | 51 | 1.5 | 25 | 24 | Active | 
29 | CCNC(=O)Nc1ccc2c(c1)CCC2 |  |  |  |  |  |  |  |  | Activity [5]: inactive; Activity [6]: inactive; Activity [8]: inactive
30 | O=C(CCl)NC(=O)NC1C2CC3CC(C2)CC1C3 (stereo not given) |  | 5.1 | 3.2 |  | 6.2 |  |  |  | 
31 | O=C(CCl)NC(=O)Nc1ccc(OC2CCCCC2)cc1 |  | 3.1 | 5 | 20 | 4.7 | 70 | 10 | Active | 
32 | O=C(NCCCl)Nc1cccc(Oc2ccccc2)c1 | inactive |  |  |  |  |  |  |  | 
33 | c1ccc(COc2cccc(NC3=NCCO3)c2)cc1 |  | 0.8 | 1.5 |  | 2.6 |  |  | inactive | 
34 | Cc1ccc(NC(=O)NCCCl)cc1 | Active |  |  |  |  |  |  |  | 
35 | O=C(CCl)NC(=O)Nc1cccc(OC2CCCCC2)c1 |  | 3.8 | 2.7 | 20 | 6.3 | 73 | 7 | Active | 
36 | Cc1ccc(NC2=NCCO2)cc1 | inactive |  |  |  |  |  |  |  | 
37 | O=C(CCl)NC(=O)Nc1ccc(Oc2ccccc2)cc1 |  | 3.6 | 4.2 |  | 4.2 |  |  | inactive | 
38 | O=C(CCl)NC(=O)Nc1cccc(OC2CCCC2)c1 |  | 3.1 | 3.5 | 34 | 6.2 | 53 | 13 | Active | 
39 | c1cc(NC2=NCCO2)cc(OC2CCCC2)c1 | Active | 52.2 | 76.9 | 17 | 62.1 | 77 | 6 |  | 
40 | O=C(CCl)NC(=O)Nc1ccc(I)cc1 |  |  |  | 22 |  | 68 | 10 | Active | 
41 | CCNC(=O)Nc1ccc(OC2CCCCC2)cc1 |  |  |  |  |  |  |  |  | Activity [5]: inactive; Activity [6]: inactive; Activity [8]: inactive
42 | c1cc(NC2=NCCO2)cc(OC2CCCCCC2)c1 | Active | 6.9 | 14.4 | 28 | 14.8 | 48 | 24 |  | Activity [12]: Active
43 | CC(C)(C)c1ccc(NC2=NCCO2)cc1 |  |  |  | 11 |  | 15 | 74 | inactive | 
44 | c1cc(C2CCCCC2)ccc1NC1=NCCO1 | Active | 12.8 | 17.8 | 16 | 17.5 | 73 | 11 |  | 
45 | c1ccc2c(c1)-c1ccccc1C2NC1=NCCO1 | Active |  |  |  |  |  |  |  | 
46 | O=C(CCl)NC(=O)Nc1cccc(OCc2ccccc2)c1 |  | 6.5 | 4.5 |  | 6.2 |  |  | inactive | 
47 | CCNC(=O)Nc1cccc(OC2CCCCCC2)c1 |  |  |  |  |  |  |  |  | Activity [5]: inactive; Activity [6]: inactive; Activity [8]: inactive
48 | CCNC(=O)Nc1ccc(C2CCCCC2)cc1 |  |  |  |  |  |  |  |  | Activity [5]: inactive; Activity [6]: inactive; Activity [8]: inactive
49 | c1ccc(COc2ccc(NC3=NCCO3)cc2)cc1 | Active | 10.3 | 15.9 |  | 11.1 |  |  |  | Activity [12]: Active
50 | c1ccc(Oc2cccc(NC3=NCCO3)c2)cc1 | inactive | 5.5 | 9.6 |  | 12.2 |  |  |  | Activity [12]: inactive
51 | O=C(CCl)NC(=O)Nc1cccc(OC2CCCCCC2)c1 |  | 6.9 | 4.2 | 31 | 7.2 | 58 | 11 | Active | 
52 | O=C(CCl)NC(=O)Nc1cccc(Oc2ccccc2)c1 |  | 5.2 | 5.3 |  | 8.1 |  |  | Active | 
53 | O=C(NCCCl)Nc1ccc2c(c1)CCC2 |  |  |  |  |  |  |  |  | Activity [12]: Active
